Source: ChEMBL document CHEMBL4725385, “Design and synthesis of β-strand-fixed peptides inhibiting aggregation of amyloid β-protein” (Bioorg Med Chem, 2020)
Active and inactive are the calls of the source. The rule behind the calls is not given here. Peptide text beside a SMILES is read from it.

Legend:
[1] = molecular target: Amyloid-beta precursor protein (Homo sapiens) (UniProt P05067); assay: Inhibition of HFIP-pretreated amyloid beta (1 to 42) (unknown origin) aggregation in PBS buffer at pH 7.4 at 40 uM incubated for 48 hrs by thioflavin-T fluorescence assay
Procedure, shortened: (§1)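 Aβ42 pretreated with HFIP (1 mg/mL, 30 min RT, sonicated 5 min, dried to film), then diluted from 0.1% NH4OH stock to final 10 µM in PBS (50 mM sodium phosphate, 100 mM NaCl) with compound from DMSO stock (final 1% DMSO), pH 7.4. Incubated at 37 °C for 0–48 h. Aliquots were frozen at -80 °C, then mixed with 5.0 µM Th-T in 50 mM Gly-NaOH pH 8.5. Fluorescence read at ex 430/em 510 nm, buffer background subtracted; mean ± SD, n = 4.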

[2] = molecular target: Amyloid-beta precursor protein (Homo sapiens) (UniProt P05067); assay: Inhibition of HFIP-pretreated amyloid beta (1 to 42) (unknown origin) aggregation in PBS buffer at pH 7.4 assessed as effect on fibril formation at 40 uM after 48 hrs by uranyl acetate staining based transmission electron microscopy
Procedure, shortened: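 HFIP-treated Aβ42 (final 10 µM) was incubated with compound (final 40 µM) in PBS containing 1% DMSO, pH 7.4, at 37 °C for 48 h. Pellets were collected by centrifugation and resuspended in distilled water. They were left on formvar-coated copper grids for 5 min, negatively stained with 2% uranyl acetate and imaged by TEM.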

[3] = tested on: SH-SY5Y; assay: Neuroprotective activity against amyloid beta (1 to 42 residues) induced cytotoxicity in human SH-SY5Y cells assessed as cell viability at 10 uM after 48 hrs by MTT assay; format: functional, cell-based
Procedure, shortened: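 SH-SY5Y cells (ATCC) were grown in DMEM/F-12 with 10% FBS and penicillin/streptomycin at 37 °C, 5% CO2. Cells were plated at 2.0 × 10^4 per well and pre-incubated for 24 h. HFIP-treated Aβ42 (final 1 µM) and compound (final 10 µM) were added, with 0.5% DMSO and 0.01% NH4OH final. After 48 h, MTT (5 mg/mL stock) was added for 4 h, then DMSO was used for solubilization. Mean ± SD, n = 3.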

[4] = molecular target: Amyloid-beta precursor protein (Homo sapiens) (UniProt P05067); assay: Inhibition of HFIP-pretreated amyloid beta (1 to 42) (unknown origin) aggregation in PBS buffer at pH 7.4 incubated for 48 hrs by thioflavin-T fluorescence assay; procedure, shortened: as §1
[5] = tested on: SH-SY5Y; assay: Cytotoxicity against human SH-SY5Y cells assessed as reduction in cell viability at 10 uM measured after 48 hrs by MTT assay; format: cell-based

Sequence of Amyloid-beta precursor protein (Homo sapiens) (P05067 whole entry): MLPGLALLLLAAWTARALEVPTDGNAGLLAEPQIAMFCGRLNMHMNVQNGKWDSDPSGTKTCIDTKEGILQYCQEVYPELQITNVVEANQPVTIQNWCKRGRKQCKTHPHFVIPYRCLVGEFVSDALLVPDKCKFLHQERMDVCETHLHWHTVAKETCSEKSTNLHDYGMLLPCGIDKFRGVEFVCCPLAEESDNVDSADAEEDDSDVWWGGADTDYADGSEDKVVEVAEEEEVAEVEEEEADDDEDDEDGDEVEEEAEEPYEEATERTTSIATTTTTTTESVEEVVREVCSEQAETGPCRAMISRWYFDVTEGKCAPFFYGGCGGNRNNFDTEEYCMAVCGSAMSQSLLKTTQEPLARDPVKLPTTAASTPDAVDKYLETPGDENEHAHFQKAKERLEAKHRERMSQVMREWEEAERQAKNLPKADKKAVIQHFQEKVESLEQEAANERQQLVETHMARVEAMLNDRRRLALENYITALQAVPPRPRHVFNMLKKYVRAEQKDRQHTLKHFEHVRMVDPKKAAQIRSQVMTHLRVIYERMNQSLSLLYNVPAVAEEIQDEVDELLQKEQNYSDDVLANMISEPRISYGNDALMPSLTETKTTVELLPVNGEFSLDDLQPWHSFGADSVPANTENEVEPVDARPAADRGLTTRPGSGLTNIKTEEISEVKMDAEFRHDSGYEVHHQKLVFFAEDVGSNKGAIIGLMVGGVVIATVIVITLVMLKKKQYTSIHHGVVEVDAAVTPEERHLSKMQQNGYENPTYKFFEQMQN

inhibition [1]	inhibition [2]	inhibition [4]	Structure (SMILES)	Activity [3]	Activity [5]
inactive	inactive	–	CC(C)C[C@H](N)C(=O)N[C@H](C(=O)N[C@H]1Cc2ccc(cc2)OC/C=C/C[C@@H](C(=O)O)NC(=O)[C@H](Cc2ccccc2)NC1=O)C(C)C	inactive	–
Active	inactive	–	CC(C)C[C@H](N)C(=O)N[C@H]1Cc2ccc(cc2)OC/C=C/C[C@@H](C(=O)N[C@@H](CC(=O)O)C(=O)O)NC(=O)[C@H](Cc2ccccc2)NC1=O	inactive	–
Active	inactive	–	O=C(O)C[C@H](NC(=O)[C@@H]1C/C=C/COc2ccc(cc2)C[C@H](NC(=O)[C@@H]2CCCN2)C(=O)N[C@@H](Cc2ccccc2)C(=O)N1)C(=O)O	inactive	–

Further lines, the compound ahead of its results:

Structure (SMILES)	inhibition [1]	inhibition [2]	inhibition [4]	Activity [3]	Activity [5]
CC(C)C[C@H](N)C(=O)N1CCC[C@H]1C(=O)N[C@@H](Cc1ccccc1)C(=O)N[C@@H](Cc1ccccc1)C(=O)O (H-LPFF-OH)	inactive	–	–	–	–
CC(C)[C@@H]1NC(=O)[C@@H](N)C/C=C/COc2ccc(cc2)C[C@@H](C(=O)N[C@@H](Cc2ccccc2)C(=O)N[C@@H](C)C(=O)O)NC1=O	inactive	inactive	–	inactive	–
CC(C)C[C@H](N)C(=O)N[C@H]1Cc2ccc(cc2)OC/C=C/C[C@@H](C(=O)N[C@@H](C)C(=O)O)NC(=O)[C@H](Cc2ccccc2)NC1=O	–	inactive	Dose-dependent effect	inactive	–
COC(=O)[C@@H]1C/C=C/COc2ccc(cc2)C[C@H](NC(=O)OC(C)(C)C)C(=O)N[C@@H](CC(C)C)C(=O)N1	inactive	–	–	–	–
C[C@H](NC(=O)[C@@H]1C/C=C/COc2ccc(cc2)C[C@H](NC(=O)[C@@H]2CCCN2)C(=O)N[C@@H](Cc2ccccc2)C(=O)N1)C(=O)O	Active	inactive	–	inactive	–
CC(C)C[C@H](N)C(=O)N[C@H]1C/C=C/COc2ccc(cc2)C[C@@H](C(=O)N[C@@H](C)C(=O)O)NC(=O)[C@H](Cc2ccccc2)NC1=O	–	inactive	Dose-dependent effect	inactive	Toxic
